In ChEMBL document CHEMBL4732225, “Identification of a new class of HBV capsid assembly modulator” (Bioorg Med Chem Lett, 2021):

Columns and labels:
[1] = Metabolic stability in human microsomes assessed as intrinsic clearance; assay type: ADME, Microsome
[2] = Oral bioavailability in Sprague-Dawley rat at 5 mg/kg; assay type: ADME, organism-based; details: in vivo
How it was run: (§1)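 Sprague-Dawley rats, n = 3. Oral dose 5 mg/kg in 70% PEG400 vehicle; IV dose 1.25 mg/kg in saline vehicle.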

[3] = Tmax in Beagle dog at […], po; assay type: ADME, organism-based, Canis lupus familiaris; details: in vivo, dose 2.5 mg/kg
[4] = Tmax in Sprague-Dawley rat at 5 mg/kg, po; assay type: ADME, organism-based; details: in vivo; how it was run: as §1
[5] = Half life in Beagle dog at […], po or 1 mg/kg, iv; assay type: ADME, organism-based, Canis lupus familiaris; details: in vivo, dose 2.5 mg/kg
[6] = AUC (0 to infinity) in Beagle dog at […], po; assay type: ADME, organism-based, Canis lupus familiaris; design: route oral, time infinity, dose 2.5 mg/kg; details: in vivo
[7] = Volume of distribution at steady state in Beagle dog at […], po or 1 mg/kg, iv; assay type: ADME, organism-based, Canis lupus familiaris; details: in vivo, dose 2.5 mg/kg, read-out: Vdss
[8] = Plasma clearance in Sprague-Dawley rat at 5 mg/kg, po or 1.25 mg/kg, iv; assay type: ADME, organism-based; how it was run: as §1
[9] = Half life in Sprague-Dawley rat at 5 mg/kg, po or 1.25 mg/kg, iv; assay type: ADME, organism-based; details: in vivo; how it was run: as §1
[10] = AUC (0 to infinity) in Sprague-Dawley rat at 5 mg/kg, po; assay type: ADME, organism-based; design: time infinity, route oral, dose 5 mg/kg; details: in vivo; how it was run: as §1
[11] = Ratio of drug level in liver to plasma in Sprague-Dawley rat at 5 mg/kg, po or 1.25 mg/kg, iv; assay type: ADME, organism-based; details: liver and plasma; how it was run: as §1
[12] = Oral bioavailability in Beagle dog at […]; assay type: ADME, organism-based, Canis lupus familiaris; details: in vivo, dose 2.5 mg/kg
[13] = Cmax in Beagle dog at […], po; assay type: ADME, organism-based, Canis lupus familiaris; design: route oral, dose 2.5 mg/kg; details: in vivo
[14] = Cmax in Sprague-Dawley rat at 5 mg/kg, po; assay type: ADME, organism-based; design: route oral, dose 5 mg/kg; details: in vivo; how it was run: as §1
[15] = Volume of distribution at steady state in Sprague-Dawley rat at 5 mg/kg, po or 1.25 mg/kg, iv; assay type: ADME, organism-based; details: in vivo, read-out: Vdss; how it was run: as §1

CLint scaled [1] | Compound | also measured
33 mL/min/kg | O=C(Nc1cccc(Cl)c1)N1CCc2[nH]nc(-c3cscn3)c2C1 | 
356 mL/min/kg | O=C(Nc1cccc(Cl)c1)N1CCc2[nH]nc(-c3cccs3)c2C1 | 
12 mL/min/kg | C[C@H]1Cc2[nH]nc(-c3cscn3)c2CN1C(=O)Nc1ccnc(Br)c1F | 
43 mL/min/kg | C[C@@H]1Cc2[nH]nc(-c3ccccc3)c2CN1C(=O)Nc1cccc(Cl)c1 | 
22 mL/min/kg | CC[C@H]1Cc2[nH]nc(-c3ccccc3)c2CN1C(=O)Nc1cccc(Cl)c1 | 
13 mL/min/kg | C[C@H]1Cc2[nH]nc(-c3cscn3)c2CN1C(=O)Nc1ccc(F)c(C#N)c1 | bioavailability [2]: 38%; Tmax [3]: 1 h; Tmax [4]: 6 h; half-life [5]: 2.17 h; AUC [6]: 1620 ng·h/mL; Vd [7]: 3 L/kg; clearance [8]: 30.7 mL/min/kg; half-life [9]: 2.28 h; AUC(0-inf) [10]: 1030 ng·h/mL; Kp [11]: 17; F [12]: 73%; Cmax [13]: 472 ng/mL; Cmax [14]: 73 ng/mL; Vd [15]: 2.97 L/kg
24 mL/min/kg | C[C@H]1Cc2[nH]nc(-c3cscn3)c2CN1C(=O)Nc1ccc(F)c(Br)c1 | 
14 mL/min/kg | Cc1cc(NC(=O)N2Cc3c(-c4cscn4)n[nH]c3C[C@@H]2C)ccc1F | 
20 mL/min/kg | C[C@H]1Cc2[nH]nc(-c3cscn3)c2CN1C(=O)Nc1cccc(Cl)c1 | 
21 mL/min/kg | C[C@H]1Cc2[nH]nc(-c3cscn3)c2CN1C(=O)Nc1ccc(F)c(Cl)c1 | 
50 mL/min/kg | O=C(Nc1cccc(Cl)c1)N1CCc2[nH]nc(-c3cocn3)c2C1 | 
146 mL/min/kg | C[C@H]1Cc2c(c(-c3cccs3)nn2C)CN1C(=O)Nc1cccc(Cl)c1 | 
160 mL/min/kg | O=C(Nc1cccc(Cl)c1)N1CCc2[nH]nc(-c3ccsc3)c2C1 | 
17 mL/min/kg | C[C@H]1Cc2[nH]nc(-c3cccs3)c2CN1C(=O)Nc1cccc(Cl)c1 | 
53 mL/min/kg | O=C(Nc1cccc(Cl)c1)N1CCc2[nH]nc(-c3nccs3)c2C1 | 
15 mL/min/kg | C[C@H]1Cc2[nH]nc(-c3ccccc3)c2CN1C(=O)Nc1cccc(Cl)c1 | 
